Calls of active or inactive are those of the source. The calls are words filed in the database; no cut-off is given here.
Tested on: Escherichia coli
Assay: Inhibition of [3H]norepinephrine binding to Escherichia coli Qsec by liposome-based scintillation counting assay
Procedure, shortened: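 Liposomes reconstituted with QseC were loaded with tritiated norepinephrine (5 μM) by freeze-thaw in liquid N2 and held 10 min at room temperature, so unbound signal could diffuse out. They were pelleted at 12,000g for 5 min and counted for tritium. Counts were normalized to liposomes loaded with 5 μM tyrosine. Compound was tested at 5 pM and 5 fM.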

Activity | SMILES
Active | Cc1ccc(N(CC2=NCCN2)c2cccc(O)c2)cc1
inactive | CC(C)NCC(O)COc1cccc2ccccc12 (configuration not stated)

— ChEMBL document CHEMBL1152867, “Targeting QseC signaling and virulence for antibiotic development” (Science, 2008)
